# Data reported in ChEMBL document CHEMBL2331396, “Exploration of 1-(3-chloro-4-(4-oxo-4H-chromen-2-yl)phenyl)-3-phenylurea derivatives as selective dual inhibitors of Raf1 and JNK1 kinases for anti-tumor treatment” (Bioorg Med Chem, 2013).
# What was measured:
# [1] = target: Mitogen-activated protein kinase 14 (Homo sapiens) (UniProt Q16539); assay: Inhibition of p38-alpha (unknown origin) at 100 uM
# How it was run: (§1)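 Kinase-Glo Plus luminescent assay. Enzyme, substrate, ATP and compound were mixed in 25 mM HEPES pH 7.4 with 10 mM MgCl₂ and incubated 1 h at 30 °C. The reaction was stopped with an equal volume of Kinase-Glo Plus reagent. Luminescence reflects remaining ATP, inversely related to kinase activity, and is reported as percent inhibition at a single concentration.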
# [2] = target: RAF proto-oncogene serine/threonine-protein kinase (Homo sapiens) (UniProt P04049); assay: Inhibition of Raf1 (unknown origin) at 50 uM; how it was run: as §1
# [3] = target: Mitogen-activated protein kinase 8 (Homo sapiens) (UniProt P45983); assay: Inhibition of JNK1 (unknown origin) at 50 uM
# How it was run: (§2)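 Luminescent Kinase-Glo Plus assay. Enzyme, substrate, ATP and compound were mixed in pH 7.4 buffer containing 25 mM HEPES and 10 mM MgCl2, then incubated at 30 °C for 1 h. An equal volume of Kinase-Glo Plus reagent stopped the reaction before luminescence was read. Signal tracks remaining ATP and runs inversely to kinase activity; results are given as percent inhibition.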
# [4] = target: Mitogen-activated protein kinase 3 (Homo sapiens) (UniProt P27361); assay: Inhibition of ERK1 (unknown origin) at 50 uM; how it was run: as §2
# [5] = Cytotoxicity against human HL7702 cells assessed as inhibition rate at 100 uM measured after 48 hrs by MTT assay; type: cell-based, L02; conditions: read-out: INH
# How it was run: (§3)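 Normal liver cells were grown in DMEM with 10% FBS plus penicillin/streptomycin at 37 °C, 5% CO₂. They were seeded at 5 × 10⁵ cells/mL and incubated 24 h. Compounds from DMSO stock were added at final 50 or 100 µM (DMSO <1%), in triplicate, for 48 h. MTT was added for 4 h, formazan dissolved in DMSO, A495 read, and inhibition rate calculated.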
# [6] = Cytotoxicity against human QSG7701 cells assessed as inhibition rate at 100 uM measured after 48 hrs by MTT assay; type: cell-based; conditions: read-out: INH; how it was run: as §3
# [7] = Cytotoxicity against human QSG7701 cells assessed as inhibition rate at 50 uM measured after 48 hrs by MTT assay; type: cell-based; conditions: read-out: INH; how it was run: as §3
# HepG2 = assay: Antiproliferative activity against human HepG2 cells assessed as growth inhibition measured after 48 hrs by MTT assay; type: functional, cell-based; conditions: HepG2, 48 h
# How it was run: (§4)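 Compounds dissolved in DMSO and diluted in medium to final 0.5–50 µM (final DMSO <1%). Cells were grown in DMEM with 10% FBS, penicillin and streptomycin at 37 °C, 5% CO₂. They were seeded at 5 × 10⁵ cells/mL, incubated 24 h, then treated in triplicate per concentration for 48 h. MTT was added for 4 h, formazan dissolved in DMSO, absorbance read at 495 nm, and IC50 derived.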
# HCT-116 = assay: Antiproliferative activity against human HCT116 cells assessed as growth inhibition measured after 48 hrs by MTT assay; type: functional, cell-based; conditions: HCT-116, 48 h; how it was run: as §4
# A549 = assay: Antiproliferative activity against human A549 cells assessed as growth inhibition measured after 48 hrs by MTT assay; type: functional, cell-based; conditions: A549, 48 h; how it was run: as §4
# [8] = Cytotoxicity against human HL7702 cells assessed as inhibition rate at 50 uM measured after 48 hrs by MTT assay; type: cell-based, L02; conditions: read-out: INH; how it was run: as §3
# [9] = target: Mitogen-activated protein kinase 14 (Homo sapiens) (UniProt Q16539); assay: Inhibition of p38-alpha (unknown origin) at 50 uM; how it was run: as §1
# Chain of Mitogen-activated protein kinase 14 (Homo sapiens) (Q16539 whole entry): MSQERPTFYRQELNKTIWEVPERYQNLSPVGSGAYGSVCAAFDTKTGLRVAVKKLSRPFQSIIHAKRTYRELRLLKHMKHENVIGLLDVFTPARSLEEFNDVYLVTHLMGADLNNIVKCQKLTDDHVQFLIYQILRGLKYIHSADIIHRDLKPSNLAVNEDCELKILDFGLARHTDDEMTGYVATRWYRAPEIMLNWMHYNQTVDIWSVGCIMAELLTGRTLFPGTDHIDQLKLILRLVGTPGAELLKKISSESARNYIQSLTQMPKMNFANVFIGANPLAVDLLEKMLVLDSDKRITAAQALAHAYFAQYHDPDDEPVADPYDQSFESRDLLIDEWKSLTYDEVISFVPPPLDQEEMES
# Chain of RAF proto-oncogene serine/threonine-protein kinase (Homo sapiens) (P04049 whole entry): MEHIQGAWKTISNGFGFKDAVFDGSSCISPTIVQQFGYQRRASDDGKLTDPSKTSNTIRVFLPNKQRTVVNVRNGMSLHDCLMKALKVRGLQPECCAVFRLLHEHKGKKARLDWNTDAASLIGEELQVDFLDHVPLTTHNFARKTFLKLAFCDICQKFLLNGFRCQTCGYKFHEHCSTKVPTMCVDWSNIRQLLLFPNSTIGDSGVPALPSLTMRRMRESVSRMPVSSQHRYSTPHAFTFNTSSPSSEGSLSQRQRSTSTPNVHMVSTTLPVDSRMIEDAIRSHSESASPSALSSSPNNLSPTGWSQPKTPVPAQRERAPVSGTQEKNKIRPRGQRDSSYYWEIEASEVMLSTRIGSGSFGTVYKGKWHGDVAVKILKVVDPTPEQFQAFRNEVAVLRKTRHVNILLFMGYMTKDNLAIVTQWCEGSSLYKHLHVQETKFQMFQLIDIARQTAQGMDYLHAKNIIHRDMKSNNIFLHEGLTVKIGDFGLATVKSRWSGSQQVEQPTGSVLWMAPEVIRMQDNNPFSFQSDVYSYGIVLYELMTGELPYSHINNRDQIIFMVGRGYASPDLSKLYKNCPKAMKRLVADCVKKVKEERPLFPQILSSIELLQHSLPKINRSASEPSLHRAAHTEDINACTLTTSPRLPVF
# Chain of Mitogen-activated protein kinase 8 (Homo sapiens) (P45983 whole entry): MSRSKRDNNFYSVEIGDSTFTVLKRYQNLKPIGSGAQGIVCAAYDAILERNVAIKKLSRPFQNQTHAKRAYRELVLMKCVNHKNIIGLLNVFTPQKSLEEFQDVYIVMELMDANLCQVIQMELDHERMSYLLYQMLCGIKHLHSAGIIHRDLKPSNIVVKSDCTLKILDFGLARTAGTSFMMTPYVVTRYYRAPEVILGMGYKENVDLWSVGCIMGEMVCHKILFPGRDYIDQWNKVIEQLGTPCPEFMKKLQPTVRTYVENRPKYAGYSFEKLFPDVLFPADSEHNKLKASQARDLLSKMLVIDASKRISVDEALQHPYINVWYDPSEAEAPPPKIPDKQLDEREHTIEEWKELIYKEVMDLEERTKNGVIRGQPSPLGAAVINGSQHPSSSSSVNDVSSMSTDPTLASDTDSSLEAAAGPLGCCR
# Chain of Mitogen-activated protein kinase 3 (Homo sapiens) (P27361 whole entry): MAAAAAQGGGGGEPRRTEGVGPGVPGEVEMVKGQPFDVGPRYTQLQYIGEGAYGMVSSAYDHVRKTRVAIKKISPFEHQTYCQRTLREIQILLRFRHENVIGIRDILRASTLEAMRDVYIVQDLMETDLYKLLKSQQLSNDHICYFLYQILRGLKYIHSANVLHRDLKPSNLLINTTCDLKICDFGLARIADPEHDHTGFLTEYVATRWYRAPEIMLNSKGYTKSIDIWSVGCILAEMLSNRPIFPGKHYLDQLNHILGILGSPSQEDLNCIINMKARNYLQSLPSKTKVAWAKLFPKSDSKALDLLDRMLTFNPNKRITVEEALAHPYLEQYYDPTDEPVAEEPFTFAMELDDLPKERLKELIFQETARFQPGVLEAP
inhibition [1] [%],inhibition [2] [%],IC50 (HepG2) [µM],IC50 (HCT-116) [µM],IC50 (A549) [µM],inhibition [9] [%],Structure (SMILES),inhibition [3] [%],inhibition [4] [%],"cytotoxicity at 48 h, 100 µM [5] [%]","cytotoxicity at 48 h, 100 µM [6] [%]","cytotoxicity at 48 h, 50 µM [7] [%]","cytotoxicity at 48 h, 50 µM [8] [%]"
14.5,27,,,,,CCc1ccc2oc(-c3ccc(N)cc3Cl)cc(=O)c2c1,,,,,,
,,,,,,CN[C@@H]1C[C@H]2O[C@@](C)([C@@H]1OC)n1c3ccccc3c3c4c(c5c6ccccc6n2c5c31)C(=O)NC4,96,99.4,,,,
,,9.9,8.6,15.6,,COc1ccc2oc(-c3ccc(NC(=O)Nc4ccc(Cl)c(Cl)c4)cc3Cl)cc(=O)c2c1,,,77.9,42.5,13.2,66.4
,,> 50,> 50,> 50,,CCc1ccc2oc(-c3ccc(NC(=O)Cc4ccc(F)cc4)cc3Cl)cc(=O)c2c1,,,45.2,36.9,16.2,29.1
,,,,,106,Oc1ccc(-c2nc(-c3ccc(F)cc3)c(-c3ccncc3)[nH]2)cc1,,,,,,
,,12.2,25.9,16.8,,O=C(Nc1cccc(Cl)c1)Nc1ccc(-c2cc(=O)c3ccc(O)cc3o2)c(Cl)c1,,,83.8,43.2,34.6,80.2
,,19.8,> 50,> 50,,CCc1ccc2oc(-c3ccc(NC(=O)Cc4cccc(F)c4)cc3Cl)cc(=O)c2c1,,,44.6,27.4,22.4,20.4
